By AUC(0-t) is commonly meant exposure summed from dosing to a finite time, without extrapolation to infinity. A higher AUC(0-t) goes with high exposure. One may read the Tmax as the time at which the peak concentration occurs. The Papp B→A is the apparent permeability from the basolateral to the apical side of a cell layer. For orientation: Papp A→B means how fast a substance crosses the layer from the apical side. As a reminder, the EC50 is the concentration giving half of the maximal effect. In general, Cmax refers to the highest concentration seen after dosing.

These results are taken from ChEMBL document CHEMBL5154683, “A 5-FU Precursor Designed to Evade Anabolic and Catabolic Drug Pathways and Activated by Pd Chemistry In Vitro and In Vivo” (J Med Chem, 2022).

The nature of data set [1]: Stability in human hepatocytes assessed as parent compound remaining at 10 uM measured after 60 mins by UPLC analysis. Conditions: read-out: Stability. The format is ADME, cell-based, Hepatocyte. In a few lines: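 Cryopreserved male Sprague–Dawley rat or male human hepatocytes (0.5 × 10⁶ cells/mL) in Leibovitz buffer with 10 μM compound, 37 °C, shaken 700 rpm, 60 min. Samples at 0 and 60 min quenched 1:1 with ice-cold acetonitrile; supernatant analyzed by UPLC–QToF MS (positive ion). Hepatocyte-only and buffer-only negatives; verapamil and 7-hydroxycoumarin as viability controls.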

The nature of data set [2]: Apparent permeability across basolateral to apical side in human Caco-2 cells assessed as drug recovery at 10 uM measured after 120 mins by LC-MS/MS analysis. The format is ADME, cell-based. To be noted: read-out: Drug recovery. An outline of the steps: (§1)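 Caco-2 cells (P40-60) seeded at 1 × 10⁵ cells/cm² on Transwells, used on day 20; rinsed and equilibrated 40 min in HBSS pH 7.4. Compound at 10 μM in HBSS, 1% v/v DMSO, added apically (A–B) or basolaterally (B–A); 120 min at 37 °C, 5% CO₂. Lucifer yellow monitored monolayer integrity; LC-MS/MS with eight-point calibration; recovery from C₀ and both compartments.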

Data set [3] in a line: Plasma protein binding in rat at 5 uM. The format is ADME, cell-free. Conditions: read-out: PPB (converted). An outline of the steps:
(§2)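 Binding of compound at 5 μM measured in rat and human plasma, with compound recovery determined; n = 3.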

Data set [4] is described as follows: Prodrug conversion in PBS buffer assessed as mono-depropargylated intermediate formation by measuring retention time at 100 uM in presence of Pd-resin measured upto 1 hr by UPLC analysis. The format is ADME. In a few lines: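 Prodrug (100 μM in PBS, pH 7.4) shaken at 1200 rpm, 37 °C with 1 mg/mL Pd resins (30 μm). Sampled at 10, 20, 40 min, 1, 3, 6, 24 and 48 h; analyzed by reverse-phase UPLC (C18, 60 °C, UV 254 nm), products identified by retention time against authentic standards.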

The nature of data set [5]: AUC (0 to t) in male Wistar Han rat at 10 mg/kg, po administered as single dose measured upto 24 hrs. Also noted: time < 24 hrs, dose 10 mg/kg, route po. The format is ADME, organism-based. Conditions: in vivo. In a few lines:
(§3)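 Male jugular-vein-cannulated Wistar Han rats, 263–319 g, single dose. IV: 1 mg/kg as 2 mL/kg of 0.5 mg/mL in 5% DMSO/95% HPCD (20% w/v), not fasted. PO: 10 mg/kg as 5 mL/kg of 2 mg/mL suspension in 5% DMSO/95% tween 80/HPCD vehicle, fasted overnight. Serial cannula blood sampling 0.083/0.25–24 h (n = 3/route); parent quantified by QToF against calibration curve.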

Data set [6] in a line: Apparent permeability across apical to basolateral side in human Caco-2 cells assessed as drug recovery at 10 uM measured after 120 mins by LC-MS/MS analysis. The format is ADME, cell-based. To be noted: read-out: Drug recovery. An outline of the steps:
as §1
Background: Passage across Caco-2 layers is used to estimate intestinal permeability.

The nature of data set [7]: Tmax in male Wistar Han rat at 1000 mg/kg, po administered as single dose measured upto 24 hrs. It counts as ADME, organism-based. Conditions: in vivo. In a few lines:
(§4)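 Single oral dose 1000 mg/kg in male and female rats, dosing volume 10 mL/kg (n = 6); animals observed 14 days with clinical checks, functional/neurobehavioral tests and body weight, necropsy on d15; exposure parameters from the toxicokinetic arm of this study.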

Data set [8] is described as follows: Apparent permeability across basolateral to apical side in human Caco-2 cells at 10 uM measured after 120 mins by LC-MS/MS analysis. The format is ADME, cell-based. In a few lines:
as §1

The nature of data set [9]: Apparent permeability across apical to basolateral side in human Caco-2 cells at 10 uM measured after 120 mins by LC-MS/MS analysis. It counts as ADME, cell-based. An outline of the steps:
as §1

A short description of data set [10]: Plasma protein binding in rat assessed as compound recovery at 5 uM. It counts as ADME, cell-free. To be noted: read-out: Drug recovery. An outline of the steps: as §2
Data set [11] is described as follows: Tmax in male Wistar Han rat at 10 mg/kg, po administered as single dose measured upto 24 hrs. It counts as ADME, organism-based. Conditions: in vivo. In a few lines:
as §3

Another data set relates to HCT-116. In words: Antiproliferative activity against human HCT-116 cells assessed as reduction in cell viability measured after 5 days by PrestoBlue reagent based assay. Conditions: HCT-116, 120 h. The format is functional. In a few lines:
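Cells in 10% FBS, 2 mM L-glutamine media at 37 °C, 5% CO₂ (HCT116 in McCoy's 5A, BxPC-3 in RPMI). Seeded at 3000 (HCT116) or 2500 (BxPC-3) cells/well and grown 48 h. Medium then replaced with drug-containing medium, 0.1% DMSO, for 5 d. PrestoBlue 10% v/v added for 1 h, fluorescence read ex 540/em 590 nm. Normalised to DMSO-only wells; sigmoidal variable-slope fit; n = 3.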

Another data set deals with BXPC-3. In words: Antiproliferative activity against human BxPC-3 cells assessed as increase in cytotoxicity at 1 uM incubated for 5 days in presence of Pd-resin by PrestoBlue dye based assay. The format is functional, cell-based. Conditions: time 5.0 day. An outline of the steps:
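BxPC-3 (RPMI, 10% FBS, 2 mM glutamine) at 2500 cells/well, 48 h attachment, then fresh medium with 1 μM drug/prodrug ± 1 mg/mL Pd resins, 0.1% v/v DMSO, 5 d at 37 °C. Viability by PrestoBlue (10% v/v, 1 h, ex 540/em 590 nm), normalized to DMSO-treated cells; n = 3.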

The nature of data set [12]: Cmax in female Wistar Han rat at 1000 mg/kg, po administered as single dose measured upto 24 hrs. Also noted: time < 24 hrs, dose 1000 mg/kg, route po. It counts as ADME, organism-based. Conditions: in vivo. An outline of the steps: as §4

Active and inactive are the calls of the source. The rule behind the calls is not given here.

Regarding `C#CCOc1ncc(F)c(OCC#C)n1`, the remaining at 1 h, 10 µM in [1] is over 99%. The recovery at 2 h, 10 µM in [2] amounted to 73.9%; in [6], 79.2%. In data set [3], the fraction unbound at 5 µM is 0.161. In addition, the Retention_time in data set [4] turned out to be 0.98 min. The same compound returned an AUC(0-t) at 24 h in [5] of 6080 ng·h/mL. In addition, the results for the Tmax in data set [7] and in [11] were 60 min and 15 min, respectively. In addition, the Papp B→A at 2 h, 10 µM in data set [8] amounted to 38.8 ×10⁻⁶ cm/s. For the same compound, in data set [9], the Papp A→B at 2 h, 10 µM was found to be 28.1 ×10⁻⁶ cm/s. Moreover, the recovery at 5 µM in data set [10] worked out at 94.8%. Besides, the EC50 in the data set on HCT-116 is over 100 µM. In the data set on BXPC-3, the result was Active. Besides, the Cmax in data set [12] stood at 83.6 µg/mL.
